Experimental data as given in ChEMBL document CHEMBL1126705, “16 beta-([18F]fluoro)estrogens: systematic investigation of a new series of fluorine-18-labeled estrogens as potential imaging agents for estrogen-receptor-positive breast tumors” (J Med Chem, 1993).

Columns and labels:
Rattus norvegicus [1] = assay: Tested in vivo for the biodistribution in blood of female rat at 1 hour after intravenous dose of 15 microCi of the drug and 15 u g of estradiol; format: ADME, organism-based
Rattus norvegicus [2] = assay: Tested in vivo for the biodistribution in rat uterus/blood after 3 hours following an intravenous dose of 15 microCi of drug in 10%ethanol saline; format: ADME, organism-based
How it was run: (§1)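 Female Sprague-Dawley rats, 25 days old (~40–53 g), ether-anesthetized, given the 18F-labeled estrogen iv via femoral vein in 10% ethanol saline. […] Others were sacrificed by decapitation at 1 or 3 h. Blood and organs were excised, weighed and gamma counted as % injected dose/g, mean ± SD, typically n = 5 (4–6).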

Rattus norvegicus [3] = assay: Tested in vivo for the biodistribution in blood of female rat at 1 hour after intravenous dose of 15 microCi of drug in 10%ethanol saline; format: ADME, organism-based
How it was run: (§2)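 Ether-anesthetized 25-day-old female Sprague-Dawley rats (~40–53 g) got the [18F] tracer in 10% ethanol saline via femoral vein. Rats were decapitated at 1 or 3 h, and blood and organs were weighed and gamma-counted. Values are % injected dose/g as mean ± SD, n = 5 per time point.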

Rattus norvegicus [4] = assay: Tested in vivo for the biodistribution in rat fat at 1 hour after intravenous dose of 15 microCi of the drug and 15 ug of estradiol; format: ADME, organism-based, Adipose tissue
Rattus norvegicus [5] = assay: Tested in vivo for the biodistribution in rat uterus at 1 hour after intravenous dose of 15 microCi of the drug and 15 micro g of estradiol; format: ADME, organism-based; how it was run: as §1
Rattus norvegicus [6] = assay: Tested in vivo for the biodistribution in rat bone at 1 hour after intravenous dose of 15 microCi of drug in 10%ethanol saline; format: ADME, organism-based, Bone element; how it was run: as §2
Rattus norvegicus [7] = assay: Tested in vivo for the biodistribution in rat uterus after 3 hours following an intravenous dose of 15 microCi of drug in 10%ethanol saline; format: ADME, organism-based
How it was run: (§3)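 Immature (25-day-old) female Sprague-Dawley rats, ether-anesthetized, given the fluorine-18-labeled estrogen by femoral vein injection in 10% ethanol saline. […] Other groups were killed by decapitation at 1 or 3 h. Blood and organs were weighed and gamma-counted. Data are % injected dose/g, mean ± SD, typically n = 5 per group.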

Rattus norvegicus [8] = assay: Tested in vivo for the biodistribution in rat uterus/blood at 1 hour after intravenous dose of 15 microCi of the drug and 15 micro g of estradiol; format: ADME, organism-based; how it was run: as §1
[9] = molecular target: T1, Alpha-fetoprotein (Rattus norvegicus) (UniProt P02773); assay: Relative binding affinity for Alphafetoprotein
T1 sequence (whole entry): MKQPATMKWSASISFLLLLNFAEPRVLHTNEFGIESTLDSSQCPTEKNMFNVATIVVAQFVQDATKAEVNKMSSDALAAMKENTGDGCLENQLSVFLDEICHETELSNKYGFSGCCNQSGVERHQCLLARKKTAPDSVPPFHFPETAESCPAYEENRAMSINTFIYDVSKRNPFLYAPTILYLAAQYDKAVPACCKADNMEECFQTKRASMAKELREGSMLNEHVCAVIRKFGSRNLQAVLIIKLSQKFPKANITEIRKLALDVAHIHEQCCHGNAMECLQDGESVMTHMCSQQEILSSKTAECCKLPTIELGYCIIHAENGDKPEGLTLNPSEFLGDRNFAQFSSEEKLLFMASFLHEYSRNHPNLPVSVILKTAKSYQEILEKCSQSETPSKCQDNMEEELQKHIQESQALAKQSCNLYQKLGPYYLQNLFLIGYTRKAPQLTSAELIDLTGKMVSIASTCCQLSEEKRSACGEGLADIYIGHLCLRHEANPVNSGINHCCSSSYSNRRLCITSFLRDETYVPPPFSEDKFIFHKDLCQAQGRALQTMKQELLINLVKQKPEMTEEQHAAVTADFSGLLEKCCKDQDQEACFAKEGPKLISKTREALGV

[10] = molecular target: T2, Estrogen receptor (Rattus norvegicus) (UniProt P06211+Q62986)
[11] = molecular target: T3, Sex hormone-binding globulin (Homo sapiens) (UniProt P04278); assay: Relative binding affinity against sex steroid binding protein (SBP)
T3 sequence (whole entry): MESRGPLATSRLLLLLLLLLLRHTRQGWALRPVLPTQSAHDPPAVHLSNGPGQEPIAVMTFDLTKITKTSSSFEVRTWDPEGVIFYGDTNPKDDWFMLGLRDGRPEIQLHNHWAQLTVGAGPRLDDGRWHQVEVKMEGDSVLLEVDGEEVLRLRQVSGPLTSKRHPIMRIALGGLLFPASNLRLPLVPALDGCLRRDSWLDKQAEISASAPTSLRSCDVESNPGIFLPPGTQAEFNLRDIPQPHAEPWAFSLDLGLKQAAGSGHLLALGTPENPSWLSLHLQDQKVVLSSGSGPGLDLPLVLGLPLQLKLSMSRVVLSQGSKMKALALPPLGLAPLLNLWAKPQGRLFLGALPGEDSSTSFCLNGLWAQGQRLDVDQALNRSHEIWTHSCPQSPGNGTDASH

[12] = molecular target: T2, Estrogen receptor (Rattus norvegicus); remark: listed apart in the source
Rattus norvegicus [13] = assay: Tested in vivo for the biodistribution in rat ovaries at 1 hour after intravenous dose of 15 microCi of drug in 10%ethanol saline; format: ADME, organism-based, Female gonad; how it was run: as §3
Rattus norvegicus [14] = assay: Tested in vivo for the biodistribution in rat liver after 3 hours following an intravenous dose of 15 microCi of drug in 10%ethanol saline; format: ADME, organism-based; how it was run: as §3
Rattus norvegicus [15] = assay: Tested in vivo for the biodistribution in rat kidney at 1 hour after intravenous dose of 15 microCi of drug in 10%ethanol saline; format: ADME, organism-based; how it was run: as §2
Rattus norvegicus [16] = assay: Tested in vivo for the biodistribution in rat uterus/blood at 1 hour after intravenous dose of 15 microCi of drug in 10%ethanol saline; format: ADME, organism-based; how it was run: as §1
Rattus norvegicus [17] = assay: Tested in vivo for the biodistribution in rat kidney at 1 hour after intravenous dose of 15 microCi of the drug and 15 u g of estradiol; format: ADME, organism-based
Rattus norvegicus [18] = assay: Tested in vivo for the biodistribution in rat uterus at 1 hour after intravenous dose of 15 microCi of drug in 10%ethanol saline; format: ADME, organism-based; how it was run: as §1
Rattus norvegicus [19] = assay: Tested in vivo for the biodistribution in rat bone after 3 hours following an intravenous dose of 15 microCi of drug in 10%ethanol saline; format: ADME, organism-based, Bone element; how it was run: as §2
Rattus norvegicus [20] = assay: Tested in vivo for the biodistribution in rat kidney after 3 hours following an intravenous dose of 15 microCi of drug in 10%ethanol saline; format: ADME, organism-based; how it was run: as §2
[21] = Partition coefficient (logP); format: physicochemical; conditions: octanol/water
How it was run: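 Octanol/water log P estimated from log k'w measured by reversed-phase HPLC (Minick method) on a C8 silica column.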

Rattus norvegicus [22] = assay: Tested in vivo for the biodistribution in rat thymus at 1 hour after intravenous dose of 15 microCi of drug in 10%ethanol saline; format: ADME, organism-based; how it was run: as §3
Rattus norvegicus [23] = assay: Tested in vivo for the biodistribution in rat ovaries at 1 hour after intravenous dose of 15 microCi of the drug and 15 ug of estradiol; format: ADME, organism-based, Female gonad; how it was run: as §3
Rattus norvegicus [24] = assay: Tested in vivo for the biodistribution in rat thymus after 3 hours following an intravenous dose of 15 microCi of drug in 10%ethanol saline; format: ADME, organism-based; how it was run: as §3
Rattus norvegicus [25] = assay: Tested in vivo for the biodistribution in rat uterus/muscle at 1 hour after intravenous dose of 15 microCi of drug in 10%ethanol saline; format: ADME, organism-based, Muscle tissue; how it was run: as §1
Rattus norvegicus [26] = assay: Tested in vivo for the biodistribution in rat bone at 1 hour after intravenous dose of 15 microCi of the drug and 15 ug of estradiol; format: ADME, organism-based, Bone element
Rattus norvegicus [27] = assay: Tested in vivo for the biodistribution in rat uterus/muscle after 3 hours following an intravenous dose of 15 microCi of drug in 10%ethanol saline; format: ADME, organism-based, Muscle tissue; how it was run: as §1
Rattus norvegicus [28] = assay: Tested in vivo for the biodistribution in blood of female rat after 3 hours following an intravenous dose of 15 microCi of drug in 10%ethanol saline; format: ADME, organism-based; how it was run: as §2
Rattus norvegicus [29] = assay: Tested in vivo for the biodistribution in rat muscle at 1 hour after intravenous dose of 15 microCi of drug in 10%ethanol saline; format: ADME, organism-based, Muscle tissue; how it was run: as §3
Rattus norvegicus [30] = assay: Tested in vivo for the biodistribution in rat uterus/muscle at 1 hour after intravenous dose of 15 microCi of the drug and 15 ug of estradiol; format: ADME, organism-based, Muscle tissue; how it was run: as §1
Rattus norvegicus [31] = assay: Tested in vivo for the biodistribution in rat fat after 3 hours following an intravenous dose of 15 microCi of drug in 10%ethanol saline; format: ADME, organism-based, Adipose tissue; how it was run: as §2
Rattus norvegicus [32] = assay: Tested in vivo for the biodistribution in rat muscle after 3 hours following an intravenous dose of 15 microCi of drug in 10%ethanol saline; format: ADME, organism-based, Muscle tissue; how it was run: as §3
Rattus norvegicus [33] = assay: Tested in vivo for the biodistribution in rat thymus at 1 hour after intravenous dose of 15 microCi of the drug and 15 micro g of estradiol; format: ADME, organism-based; how it was run: as §3
Rattus norvegicus [34] = assay: Tested in vivo for the biodistribution in rat liver at 1 hour after intravenous dose of 15 microCi of the drug and 15 u g of estradiol; format: ADME, organism-based; how it was run: as §3
Rattus norvegicus [35] = assay: Tested in vivo for the biodistribution in rat fat at 1 hour after intravenous dose of 15 microCi of drug in 10%ethanol saline; format: ADME, organism-based, Adipose tissue; how it was run: as §2
Rattus norvegicus [36] = assay: Tested in vivo for the biodistribution in rat ovaries after 3 hours following an intravenous dose of 120 microCi of drug in 10%ethanol saline; format: ADME, organism-based, Female gonad; how it was run: as §3
Rattus norvegicus [37] = assay: Tested in vivo for the biodistribution in rat muscle at 1 hour after intravenous dose of 15 microCi of the drug and 15 ug of estradiol; format: ADME, organism-based, Muscle tissue; how it was run: as §3
Rattus norvegicus [38] = assay: Tested in vivo for the biodistribution in rat liver at 1 hour after intravenous dose of 15 microCi of drug in 10%ethanol saline; format: ADME, organism-based; how it was run: as §3

CC[C@H]1C[C@]2(C)[C@@H](O)[C@@H](F)C[C@H]2[C@@H]2CCc3cc(O)ccc3[C@@H]12
Injected (Rattus norvegicus [1]): 0.202% | Injected (Rattus norvegicus [2]): 82.19% | Injected (Rattus norvegicus [3]): 0.108% | Injected (Rattus norvegicus [4]): 1.054% | Injected (Rattus norvegicus [5]): 1.214% | Injected (Rattus norvegicus [6]): 0.889% | Injected (Rattus norvegicus [7]): 6.89% | Injected (Rattus norvegicus [8]): 6.3% | relative binding affinity (RBA) [9]: 0.079 | NSB [10]: 1.6 | relative binding affinity (RBA) [11]: 0.55 | BSI [12]: 158 | Injected (Rattus norvegicus [13]): 2.991% | Injected (Rattus norvegicus [14]): 1.822% | Injected (Rattus norvegicus [15]): 2.534% | Injected (Rattus norvegicus [16]): 52.37% | Injected (Rattus norvegicus [17]): 1.716% | Injected (Rattus norvegicus [18]): 5.57% | Injected (Rattus norvegicus [19]): 1.077% | Injected (Rattus norvegicus [20]): 1.413% | logP [21]: 3.72 | Injected (Rattus norvegicus [22]): 0.779% | Injected (Rattus norvegicus [23]): 1.063% | Injected (Rattus norvegicus [24]): 0.453% | Injected (Rattus norvegicus [25]): 10.81% | Injected (Rattus norvegicus [26]): 1.057% | Injected (Rattus norvegicus [27]): 22.88% | Injected (Rattus norvegicus [28]): 0.084% | Injected (Rattus norvegicus [29]): 0.513% | Injected (Rattus norvegicus [30]): 7.11% | Injected (Rattus norvegicus [31]): 1.294% | Injected (Rattus norvegicus [32]): 0.307% | Injected (Rattus norvegicus [33]): 0.186% | Injected (Rattus norvegicus [34]): 3.615% | Injected (Rattus norvegicus [35]): 1.692% | Injected (Rattus norvegicus [36]): 2.742% | Injected (Rattus norvegicus [37]): 0.189% | Injected (Rattus norvegicus [38]): 2.331%
